Test results as given in ChEMBL document CHEMBL3351414, “Novel 9'-substituted-noscapines: synthesis with Suzuki cross-coupling, structure elucidation and biological evaluation” (Eur J Med Chem, 2014).
Activity calls are given as the source filed them. The calls are words filed in the database; no cut-off is given here.

Legend:
Tubulin [1] = biological target: T1, Tubulin (Bos taurus, UniProt Q6B856+Q862L2+Q862F3); test: Inhibition of bovine brain tubulin assessed as extent of assembly preincubated for 15 mins by turbidimetry
Procedure, shortened: (§1)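 Bovine brain tubulin at 10 µM (1.0 mg/mL) in 0.8 M monosodium glutamate pH 6.6 with 4% DMSO and varying compound was preincubated 15 min at 30 °C, then chilled. GTP was added to 0.4 mM final and the temperature jumped from 0 to 30 °C. Turbidity was followed at 350 nm, scoring either maximum rate or extent of assembly at 20 min.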

IGROV-1 = test: Antiproliferative activity against human IGROV1 cells assessed as reduction in cell viability after 72 hrs by MTT assay; type: functional, cell-based; details: IGROV-1, 72 h
Procedure, shortened: (§2)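 Cells kept in RPMI-1640 (Jurkat, SEM, RS4;11) or DMEM (A549, HeLa, IGROV-1, HT-29) with 10% FBS plus penicillin/streptomycin. 8×10^3 cells per well were left 18 h at 37 °C in 5% CO2. Medium was then replaced with fresh medium holding graded compound concentrations from 10 mM DMSO stocks. Cells were incubated 72 h and viability read by MTT. IC50 is the mean ± SEM from dose–response curves of at least three independent experiments.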

CCRF-CEM = test: Antiproliferative activity against human CEM cells assessed as reduction in cell viability after 72 hrs by MTT assay; type: functional, cell-based
HT-29 = test: Antiproliferative activity against human HT-29 cells assessed as reduction in cell viability after 72 hrs by MTT assay; type: functional, cell-based; details: HT-29, 72 h; procedure, shortened: as §2
A549 = test: Antiproliferative activity against human A549 cells assessed as reduction in cell viability after 72 hrs by MTT assay; type: functional, cell-based; details: A549, 72 h; procedure, shortened: as §2
Tubulin [2] = biological target: T1, Tubulin; test: Displacement of [3H]colchicine from bovine brain tubulin assessed as rate of assembly after 10 mins by liquid scintillation counting
HeLa [3] = test: Antiproliferative activity against human HeLa cells assessed as reduction in cell viability after 72 hrs by MTT assay; type: functional, cell-based; procedure, shortened: as §2
Tubulin (Bos taurus) = Tubulin (Bos taurus) (UniProt Q6B856+Q862L2+Q862F3); test: Displacement of [3H]colchicine from bovine brain tubulin at 500 uM after 10 mins by liquid scintillation counting
PBL [4] = test: Cytotoxicity against resting human PBLs assessed as reduction in cell growth; type: cell-based
Procedure, shortened: (§3)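 Peripheral blood lymphocytes from healthy donors, tested either resting (no PHA) or PHA-stimulated. Value is the concentration reducing cell growth by 50%, mean ± SEM of three separate experiments.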

Tubulin [5] = biological target: T1, Tubulin; test: Inhibition of bovine brain tubulin assessed as rate of assembly preincubated for 15 mins by turbidimetry; procedure, shortened: as §1
PBL [6] = test: Cytotoxicity against PHA-stimulated human PBLs assessed as reduction in cell growth; type: cell-based; procedure, shortened: as §3
[7] = Antiproliferative activity against human RS4:11 cells assessed as reduction in cell viability after 72 hrs by MTT assay; type: functional, cell-based; details: RS4-11, 72 h; procedure, shortened: as §2
[8] = Antiproliferative activity against human SEM cells assessed as reduction in cell viability after 72 hrs by MTT assay; type: functional, cell-based; procedure, shortened: as §2
Jurkat [9] = test: Antiproliferative activity against human Jurkat cells assessed as reduction in cell viability after 72 hrs by MTT assay; type: functional, cell-based; procedure, shortened: as §2
LoVo = test: Antiproliferative activity against human LoVo cells assessed as reduction in cell viability after 72 hrs by MTT assay; type: functional, cell-based
Jurkat [10] = test: Cell cycle arrest in human Jurkat cells assessed as accumulation at G2/M phase at 10 to 25 uM after 24 hrs by flow cytometry; type: functional, cell-based
Procedure, shortened: (§4)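 5×10^5 HeLa or Jurkat cells exposed to graded compound concentrations for 24 h. Cells were fixed in ice-cold 70% ethanol, lysed with RNase A/0.1% Triton X-100 buffer and stained with propidium iodide. DNA content was read by flow cytometry. Phase percentages are mean ± SEM of three independent experiments.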

HeLa [11] = test: Induction of apoptosis in human HeLa cells assessed as ROS production at 6.2 to 50 uM after 24 to 48 hrs using H2-DCFDA -based flow cytometry relative to control; type: functional, cell-based
Procedure, shortened: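 HeLa cells incubated 24 or 48 h at the indicated concentrations, stained with H2-DCFDA and analysed by flow cytometry. Data are mean ± SEM of three independent experiments.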

HeLa [12] = test: Induction of apoptosis in human HeLa cells at 6.2 to 50 uM using Annexin-V/PI staining by flow cytometry; type: functional, cell-based; details: TDE = time-dependent effect
HeLa [13] = test: Induction of apoptosis in human HeLa cells assessed as reduction in Bcl-2 expression at 25 uM after 48 hrs by Western blot analysis; type: functional, cell-based
Procedure, shortened: (§5)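 HeLa cells treated 24 or 48 h at 25 µM, then lysed. 20 µg protein per lane was run on SDS-PAGE and transferred to PVDF. Membranes were probed 2 h at room temperature for cleaved caspase-9, caspase-3, cleaved PARP, Bcl-2, Mcl-1 or Bax, with peroxidase secondary antibody and ECL. β-Actin reprobe served as loading control.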

HeLa [14] = test: Downregulation of phosphorylated form of cdc25c protein level in human HeLa cells at 25 uM after 24 hrs by Western blot analysis; type: functional, cell-based
Procedure, shortened: (§6)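 HeLa cells treated 24 or 48 h at 25 µM, then washed in PBS and lysed 30 min on ice. 20 µg protein per lane was resolved on 7.5–15% SDS-PAGE and blotted to PVDF. Blots were probed for cyclin B, p-cdc2 Tyr15, cdc25C and γH2A.X, with β-actin reprobe as loading control and ECL detection.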

HeLa [15] = test: Upregulation of cdc25c protein level in human HeLa cells at 25 uM after 24 hrs by Western blot analysis; type: functional, cell-based
HeLa [16] = test: Induction of apoptosis in human HeLa cells assessed as mitochondrial membrane depolarization after 24 to 48 hrs using JC-1 staining-based fluorescence assay; type: functional, cell-based
Procedure, shortened: (§7)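 Mitochondrial membrane potential was read with the JC-1 dye in HeLa cells after 24 or 48 h at graded concentrations. Data are mean ± SEM of three independent experiments.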

HeLa [17] = test: Induction of apoptosis in human HeLa cells assessed as mitochondrial membrane depolarization at 6.2 to 50 uM using JC-1 staining-based fluorescence assay; type: functional, cell-based; details: TDE = time-dependent effect; procedure, shortened: as §7
HeLa [18] = test: Upregulation of cyclin B protein level in human HeLa cells at 25 uM after 24 hrs by Western blot analysis; type: functional, cell-based
HeLa [19] = test: Induction of apoptosis in human HeLa cells assessed as reduction in Mcl-1 expression at 25 uM after 48 hrs by Western blot analysis; type: functional, cell-based; procedure, shortened: as §5
HeLa [20] = test: Downregulation of cdc25c protein level in human HeLa cells at 25 uM after 24 hrs by Western blot analysis; type: functional, cell-based; details: in the assay text read “after 48 hrs” for “after 24 hrs”; procedure, shortened: as §6
HeLa [21] = test: Induction of apoptosis in human HeLa cells assessed as reduction in Bcl-2 expression at 25 uM after 24 hrs by Western blot analysis; type: functional, cell-based; procedure, shortened: as §5
HeLa [22] = test: Induction of apoptosis in human HeLa cells assessed as PARP cleavage at 25 uM after 24 to 48 hrs by Western blot analysis; type: functional, cell-based; procedure, shortened: as §5
HeLa [23] = test: Induction of apoptosis in human HeLa cells after 24 to 48 hrs using Annexin-V/PI staining by flow cytometry; type: functional, cell-based
HeLa [24] = test: Induction of apoptosis in human HeLa cells assessed as early apoptotic cells at 25 uM after 24 hrs using Annexin-V/PI staining by flow cytometry (reference value: 5.26 %); type: functional
HeLa [25] = test: Induction of apoptosis in human HeLa cells assessed as caspase 9 cleavage at 25 uM after 24 to 48 hrs by Western blot analysis; type: functional, cell-based; procedure, shortened: as §5
Jurkat [26] = test: Cell cycle arrest in human Jurkat cells assessed as accumulation at G2/M phase after 24 hrs by flow cytometry; type: functional, cell-based; procedure, shortened: as §4
HeLa [27] = test: Induction of apoptosis in human HeLa cells assessed as late apoptotic cells at 25 uM after 24 hrs using Annexin-V/PI staining by flow cytometry (reference value: 4.31 %); type: functional
HeLa [28] = test: Cell cycle arrest in human HeLa cells assessed as accumulation at G2/M phase after 24 hrs by flow cytometry; type: functional, cell-based; procedure, shortened: as §4
HeLa [29] = test: Induction of apoptosis in human HeLa cells assessed as viable cells at 25 uM after 24 hrs using Annexin-V/PI staining by flow cytometry (reference value: 86.7 %); type: functional; details: read-out: Activity
HeLa [30] = test: Cell cycle arrest in human HeLa cells assessed as accumulation at G2/M phase at 25 uM after 24 hrs by flow cytometry; type: functional; procedure, shortened: as §4
HeLa [31] = test: Induction of DNA damage in human HeLa cells assessed as increase in phosphorylated form of histone gamma-H2A.X level at 25 uM after 24 hrs by Western blot analysis; type: functional, cell-based; procedure, shortened: as §6
HeLa [32] = test: Induction of apoptosis in human HeLa cells assessed as reduction in Mcl-1 expression at 25 uM after 24 hrs by Western blot analysis; type: functional, cell-based; procedure, shortened: as §5
HeLa [33] = test: Induction of apoptosis in human HeLa cells assessed as late necrotic cells at 25 uM after 24 hrs using Annexin-V/PI staining by flow cytometry (reference value: 3.70 %); type: functional
HeLa [34] = test: Induction of apoptosis in human HeLa cells assessed as caspase 3 cleavage at 25 uM after 24 to 48 hrs by Western blot analysis; type: functional, cell-based; procedure, shortened: as §5
HeLa [35] = test: Upregulation of aurora kinase A protein level in human HeLa cells at 25 uM after 24 hrs by Western blot analysis; type: functional, cell-based
HeLa [36] = test: Cell cycle arrest in human HeLa cells assessed as accumulation at G2/M phase at 10 to 25 uM after 24 hrs by flow cytometry; type: functional, cell-based; procedure, shortened: as §4

COc1ccccc1-c1c2c(c(OC)c3c1OCO3)[C@H]([C@H]1OC(=O)c3c1ccc(OC)c3OC)N(C)CC2
IC50 (Tubulin [1]): > 400 µM | IC50 (IGROV-1): 90.9 µM | IC50 (CCRF-CEM): 6.9 µM | IC50 (HT-29): 72.7 µM | IC50 (A549): 59.7 µM | IC50 (Tubulin [2]): > 400 µM | IC50 (HeLa [3]): 30.8 µM | inhibition (Tubulin (Bos taurus)): 13% | IC50 (PBL [4]): > 200 µM | IC50 (Tubulin [5]): > 400 µM | IC50 (PBL [6]): 42.4 µM | IC50 [7]: 13.8 µM | IC50 [8]: 22.2 µM | IC50 (Jurkat [9]): 33.6 µM | IC50 (LoVo): 57.1 µM

COc1ccc2c(c1OC)C(=O)O[C@@H]2[C@H]1c2c(c(-c3ccccc3)c3c(c2OC)OCO3)CCN1C
IC50 (Tubulin [1]): > 400 µM | Activity (Jurkat [10]): Active | Activity (HeLa [11]): Active | IC50 (IGROV-1): 68.1 µM | IC50 (CCRF-CEM): 5.2 µM | IC50 (HT-29): 36.5 µM | Activity (HeLa [12]): tde | Activity (HeLa [13]): Active | IC50 (Tubulin [2]): > 400 µM | IC50 (HeLa [3]): 7.4 µM | Activity (HeLa [14]): Active | Activity (HeLa [15]): Active | Activity (HeLa [16]): Dose-dependent effect | Activity (HeLa [17]): tde | Activity (HeLa [18]): Active | Activity (HeLa [19]): Active | inhibition (Tubulin (Bos taurus)): 14% | Activity (HeLa [20]): Active | IC50 (PBL [4]): > 200 µM | Activity (HeLa [21]): inactive | Activity (HeLa [22]): Active | Activity (HeLa [23]): Dose-dependent effect | Activity (HeLa [24]): 15.9% | Activity (HeLa [25]): Active | IC50 (Tubulin [5]): > 400 µM | Activity (Jurkat [26]): Dose-dependent effect | IC50 (PBL [6]): 54.9 µM | Activity (HeLa [27]): 18.4% | Activity (HeLa [28]): Dose-dependent effect | viability at 25 µM (HeLa [29]): 7.53% | IC50 [7]: 2.4 µM | Activity (HeLa [30]): >80% | IC50 [8]: 3.2 µM | Activity (HeLa [31]): Active | Activity (HeLa [32]): Active | Activity (HeLa [33]): 18.1% | IC50 (Jurkat [9]): 5.4 µM | Activity (HeLa [34]): Active | Activity (HeLa [35]): Active | IC50 (LoVo): 42.8 µM | Activity (HeLa [36]): Active

COc1ccc2c(c1OC)C(=O)O[C@@H]2[C@H]1c2c(c(-c3ccc4ccccc4c3)c3c(c2OC)OCO3)CCN1C
IC50 (IGROV-1): 67 µM | IC50 (CCRF-CEM): 23.3 µM | IC50 (HT-29): 58.5 µM | IC50 (A549): 48.1 µM | IC50 (HeLa [3]): 27.4 µM | IC50 (PBL [4]): > 200 µM | IC50 (PBL [6]): > 200 µM | IC50 [7]: 30.8 µM | IC50 [8]: 8.4 µM | IC50 (Jurkat [9]): 20 µM | IC50 (LoVo): 60.3 µM

COc1ccc(-c2c3c(c(OC)c4c2OCO4)[C@H]([C@H]2OC(=O)c4c2ccc(OC)c4OC)N(C)CC3)cc1
IC50 (IGROV-1): 55.6 µM | IC50 (CCRF-CEM): 25.8 µM | IC50 (HT-29): 47.8 µM | IC50 (A549): > 100 µM | IC50 (PBL [4]): > 200 µM | IC50 (PBL [6]): > 200 µM | IC50 [7]: 12.6 µM | IC50 [8]: 15.1 µM | IC50 (Jurkat [9]): 11.3 µM | IC50 (LoVo): 28.8 µM
